By IC50 is commonly meant the point on the concentration scale where inhibition reaches its midpoint.

For data set [1], the target named is T1, Serine/threonine-protein kinase haspin (Homo sapiens, UniProt Q8TF76).
T1 sequence (Q8TF76 whole entry): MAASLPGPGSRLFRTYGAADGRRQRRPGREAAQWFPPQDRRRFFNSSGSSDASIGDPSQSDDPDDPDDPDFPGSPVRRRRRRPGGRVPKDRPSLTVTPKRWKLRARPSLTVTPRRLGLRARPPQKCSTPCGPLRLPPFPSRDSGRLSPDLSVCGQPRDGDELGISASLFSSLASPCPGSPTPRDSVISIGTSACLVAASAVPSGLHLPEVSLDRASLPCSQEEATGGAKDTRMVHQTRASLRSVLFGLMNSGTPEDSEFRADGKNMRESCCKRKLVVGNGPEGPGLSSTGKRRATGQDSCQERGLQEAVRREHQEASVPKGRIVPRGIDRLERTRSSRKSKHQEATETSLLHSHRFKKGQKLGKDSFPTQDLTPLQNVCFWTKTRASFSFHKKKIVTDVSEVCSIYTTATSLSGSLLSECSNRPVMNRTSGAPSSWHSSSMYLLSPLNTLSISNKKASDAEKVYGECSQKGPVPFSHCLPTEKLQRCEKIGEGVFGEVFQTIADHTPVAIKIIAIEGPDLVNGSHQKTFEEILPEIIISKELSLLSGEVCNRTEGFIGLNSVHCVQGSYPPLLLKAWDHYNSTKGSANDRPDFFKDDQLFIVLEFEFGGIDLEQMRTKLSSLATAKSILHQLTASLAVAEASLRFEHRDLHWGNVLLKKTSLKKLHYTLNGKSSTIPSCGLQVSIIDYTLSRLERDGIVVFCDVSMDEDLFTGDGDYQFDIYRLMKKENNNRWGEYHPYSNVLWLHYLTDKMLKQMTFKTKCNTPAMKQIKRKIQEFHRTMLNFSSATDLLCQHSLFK
As to the kind of experiment: Inhibition of recombinant human HASPIN kinase domain (470 to 798 residues) expressed in bacterial expression system using histone H3(1-21) peptide as substrate by ADP-glo assay. In general terms: ADP-Glo first removes unused ATP, then detects ADP through luciferase.

In data set [2] the target is Tyrosine-protein kinase ABL1 (Homo sapiens, UniProt P00519). As to the kind of experiment: Inhibition of recombinant human ABL1 (118 to 535 residues) expressed in baculovirus infected Sf9 insect cells using EAIYAAPFAKKK as substrate by ADP-glo assay.
For data set [3], the target named is Dual specificity tyrosine-phosphorylation-regulated kinase 1A (Rattus norvegicus, UniProt Q63470). As to the kind of experiment: Inhibition of recombinant rat DYRK1A kinase domain (1 to 499 residues) expressed in bacterial expression system using KKISGRLSPIMTEQ as substrate by ADP-glo assay.
For a further data set, the target named is Aurora kinase B (Homo sapiens, UniProt Q96GD4). As to the kind of experiment: Inhibition of recombinant human AURKB expressed in baculovirus infected Sf9 insect cells using myelin basic protein as substrate by ADP-Glo assay.
In data set [4] the target is Casein kinase I isoform epsilon (Homo sapiens, UniProt P49674). As to the kind of experiment: Inhibition of recombinant human CK1epsilon expressed in baculovirus infected Sf9 insect cells using RRKHAAIGSpAYSITA as substrate by ADP-glo assay.
A short description of data set [5]: Cytotoxicity against human FADD-deficient Jurkat I 2.1 cells assessed as reduction in cell viability at >25 uM measured after 24 hrs by MTS assay. Type of data set: cell-based. Conditions: jurkat i 2.1, 24 h. In general terms: Formazan colour is commonly taken as a measure of viable cells.
Data set [6] has as its target Cyclin-dependent kinase 5/CDK5 activator 1 (Homo sapiens, UniProt Q00535). As to the kind of experiment: Inhibition of human recombinant CDK5/p25 expressed in bacterial expression using histone H1 as substrate by ADP-glo assay.
In data set [7] the test system is Jurkat. As to the kind of experiment: Protection against TRAIL-induced apoptosis in human Jurkat assessed as increase in cell viability at 0.1 to 50 uM measured after 24 hrs by MTS assay. Type of data set: functional, cell-based. As to conditions: dose 0.1-50 µM. In short, it runs like this:
(§1)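 Jurkat wild-type cells treated with TRAIL-Flag (20 ng/mL) or staurosporine (100 nM) together with increasing compound doses for 24 h; viability by MTS reduction as % of DMSO-treated cells; mean ± SD, n = 3.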

Data set [8] deals with Jurkat. As to the kind of experiment: Protection against staurosporine-induced apoptosis in human Jurkat assessed as increase in cell viability at 0.1 to 50 uM measured after 24 hrs by MTS assay. In kind it is functional, cell-based. Conditions: dose 0.1-50 µM. In short, it runs like this: as §1

The structures appear in SMILES notation. Calls of active or inactive are those of the source. No cut-off for these calls is given here. A value given as a limit tells only on which side of the number the result lay.

Sequence of Cyclin-dependent kinase 5/CDK5 activator 1 (Q00535 whole entry): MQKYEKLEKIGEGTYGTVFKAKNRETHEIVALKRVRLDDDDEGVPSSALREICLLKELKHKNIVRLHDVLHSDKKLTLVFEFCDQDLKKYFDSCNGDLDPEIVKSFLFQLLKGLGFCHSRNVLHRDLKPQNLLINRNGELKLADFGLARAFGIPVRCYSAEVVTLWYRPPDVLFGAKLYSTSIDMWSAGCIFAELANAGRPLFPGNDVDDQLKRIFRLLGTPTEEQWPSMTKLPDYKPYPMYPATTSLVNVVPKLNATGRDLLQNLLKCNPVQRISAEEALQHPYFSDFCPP
Sequence of Cyclin-dependent kinase 5/CDK5 activator 1 (Q15078 whole entry, further chain): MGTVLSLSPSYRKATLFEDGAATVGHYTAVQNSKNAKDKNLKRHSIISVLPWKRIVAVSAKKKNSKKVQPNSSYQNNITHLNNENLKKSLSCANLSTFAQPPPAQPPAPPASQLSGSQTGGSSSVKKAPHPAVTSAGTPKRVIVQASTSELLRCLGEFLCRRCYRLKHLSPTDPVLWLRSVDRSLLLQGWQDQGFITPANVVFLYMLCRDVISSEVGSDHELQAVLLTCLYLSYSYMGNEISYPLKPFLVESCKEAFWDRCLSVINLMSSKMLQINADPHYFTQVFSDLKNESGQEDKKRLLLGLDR
Sequence of Casein kinase I isoform epsilon (P49674 whole entry, canonical isoform): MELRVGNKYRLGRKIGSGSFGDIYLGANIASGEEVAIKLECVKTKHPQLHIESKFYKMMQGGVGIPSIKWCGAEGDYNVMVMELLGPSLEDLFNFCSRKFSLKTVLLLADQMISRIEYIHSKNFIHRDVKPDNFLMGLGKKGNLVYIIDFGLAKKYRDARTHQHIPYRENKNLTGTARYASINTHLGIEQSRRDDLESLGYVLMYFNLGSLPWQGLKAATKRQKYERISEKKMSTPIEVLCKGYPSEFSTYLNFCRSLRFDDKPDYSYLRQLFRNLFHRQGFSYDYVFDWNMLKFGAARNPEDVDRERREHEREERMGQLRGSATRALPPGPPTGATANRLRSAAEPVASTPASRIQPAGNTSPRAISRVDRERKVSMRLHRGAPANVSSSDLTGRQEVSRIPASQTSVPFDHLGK
Sequence of Tyrosine-protein kinase ABL1 (P00519 whole entry, the tested form may be a part): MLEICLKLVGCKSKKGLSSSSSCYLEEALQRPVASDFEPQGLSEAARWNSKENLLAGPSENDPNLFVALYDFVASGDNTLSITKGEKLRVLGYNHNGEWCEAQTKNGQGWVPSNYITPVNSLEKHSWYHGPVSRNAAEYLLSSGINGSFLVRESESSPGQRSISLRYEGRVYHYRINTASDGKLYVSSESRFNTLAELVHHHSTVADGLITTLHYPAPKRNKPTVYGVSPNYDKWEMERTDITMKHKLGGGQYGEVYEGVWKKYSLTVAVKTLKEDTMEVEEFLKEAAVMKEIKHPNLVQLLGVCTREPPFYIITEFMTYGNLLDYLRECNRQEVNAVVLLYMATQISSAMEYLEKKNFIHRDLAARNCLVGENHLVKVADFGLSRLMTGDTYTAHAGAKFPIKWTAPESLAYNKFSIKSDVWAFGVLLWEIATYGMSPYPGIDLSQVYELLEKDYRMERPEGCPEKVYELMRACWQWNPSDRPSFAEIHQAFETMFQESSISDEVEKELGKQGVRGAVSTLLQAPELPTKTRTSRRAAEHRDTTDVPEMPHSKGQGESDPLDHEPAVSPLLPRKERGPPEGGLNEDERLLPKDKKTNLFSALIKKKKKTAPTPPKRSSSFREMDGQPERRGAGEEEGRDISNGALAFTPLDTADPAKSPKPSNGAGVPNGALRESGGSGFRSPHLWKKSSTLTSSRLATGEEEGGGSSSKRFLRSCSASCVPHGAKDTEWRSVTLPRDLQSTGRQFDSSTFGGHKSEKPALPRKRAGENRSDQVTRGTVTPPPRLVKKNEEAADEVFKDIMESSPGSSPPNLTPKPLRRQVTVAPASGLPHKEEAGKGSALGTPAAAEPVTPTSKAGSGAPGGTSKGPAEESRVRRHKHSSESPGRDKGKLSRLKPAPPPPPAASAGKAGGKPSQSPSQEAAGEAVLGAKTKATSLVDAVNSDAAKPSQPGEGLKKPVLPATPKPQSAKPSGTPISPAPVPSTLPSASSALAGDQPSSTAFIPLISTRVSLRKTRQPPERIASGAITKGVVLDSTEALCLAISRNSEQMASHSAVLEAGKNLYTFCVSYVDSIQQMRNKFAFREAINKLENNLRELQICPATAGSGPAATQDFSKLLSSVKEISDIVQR
Sequence of Aurora kinase B (Q96GD4 whole entry, canonical isoform): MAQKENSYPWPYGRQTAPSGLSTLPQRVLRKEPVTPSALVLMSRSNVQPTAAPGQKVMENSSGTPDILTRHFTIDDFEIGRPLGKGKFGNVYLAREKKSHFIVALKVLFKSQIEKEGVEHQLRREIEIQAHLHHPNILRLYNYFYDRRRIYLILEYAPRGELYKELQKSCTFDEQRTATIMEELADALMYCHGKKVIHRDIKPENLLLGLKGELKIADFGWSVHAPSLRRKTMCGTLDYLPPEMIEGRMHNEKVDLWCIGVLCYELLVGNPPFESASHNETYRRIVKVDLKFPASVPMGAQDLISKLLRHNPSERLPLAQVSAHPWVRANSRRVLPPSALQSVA

`CCCCNc1nc2ccc([N+](=O)[O-])cc2[nH]1`: the IC50 is over 10 µM in data set [1]; over 10 µM in data set [2]; 1.8 µM in data set [3]; over 10 µM on Aurora kinase B; over 10 µM in data set [4]; over 10 µM in data set [6]. Further, the Activity entry in data set [5] was “Toxic”.
As to `CCCCNc1nc2cc([N+](=O)[O-])ccc2s1`, the concentration for half-maximal inhibition (IC50) was over 10 µM in data set [1]; over 10 µM in data set [2]; 2.21 µM in [3]; over 10 µM on Aurora kinase B; over 10 µM in data set [4]; over 10 µM in data set [6]. The result in the data set with Jurkat [7] and in the data set with Jurkat [8] was inactive.

Source of the values: ChEMBL document CHEMBL4765378, “Discovery of simplified benzazole fragments derived from the marine benzosceptrin B as necroptosis inhibitors involving the receptor interacting protein Kinase-1” (Eur J Med Chem, 2020).
